Bioassay records from PubChem.
This is a sample that favours compounds with a hit; in the whole collection about 1.7% have one here.
SUMO1 PPI mod: modulators of human SUMO1-mediated protein-protein interactions; SUMO1 binding to a labelled peptide, TR-FRET, 1 h; AID 602429; hit rate 0.33% among 360,000; inhibition, % at 20 µM; in the data active means inhibition above about 37%
LMPTP inh: LMPTP (human) inhibition | P24666 | recombinant LMPTP-A, OMFP fluorogenic substrate, fluorescence intensity | inhibition, % at 20 µM | hit rate 0.22% among 360,000 | AID 651560;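 active means compounds that cut the enzyme signal by at least half of the control window in the single-dose screen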
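test system = LMPTP-A | amount = 0.625 nM LMPTP-A final | reagent = fluorogenic phosphatase substrate OMFP at 400 µM final | incubation = 50 min at room temperature | benchmarks = no-enzyme low control, uninhibited high control | medium = Bis-Tris pH 6.0, DTT, detergent | signal = fluorescence intensity of OMFP turnover product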
STEP block: inhibitors of human striatal-enriched phosphatase STEP. P54829. recombinant STEP, OMFP fluorogenic substrate, fluorescence. inhibition, % at 20 µM. hit rate 0.25% among 360,000. AID 588621;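 active means inhibition at 20 µM, scaled per plate between control wells, above about 37%, limit read from the data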
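Assay system: isolated STEP enzyme. Buffer or medium: pH 6.0 Bis-Tris with DTT and Tween 20. Also added: fluorogenic phosphatase substrate OMFP at 25 µM final. Dosing: 20 µM, 1% DMSO. Timing: 20 min reaction, room temperature, in the dark. Measured by: fluorescence intensity, excitation 480 nm, emission 540 nm. Evaluation: normalized % inhibition.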
DNMT1 inh: DNMT1 (human) enzyme inhibition. AID 588458. hit rate 0.83% among 360,000. DNMT1 molecular beacon, Hinp1I cleavage, fluorescence. inhibition (reported as % activation of signal), % at 10 µM. P26358; in the data active means inhibition above about 50%
Target sequence (P26358 504-1616 limits assumed): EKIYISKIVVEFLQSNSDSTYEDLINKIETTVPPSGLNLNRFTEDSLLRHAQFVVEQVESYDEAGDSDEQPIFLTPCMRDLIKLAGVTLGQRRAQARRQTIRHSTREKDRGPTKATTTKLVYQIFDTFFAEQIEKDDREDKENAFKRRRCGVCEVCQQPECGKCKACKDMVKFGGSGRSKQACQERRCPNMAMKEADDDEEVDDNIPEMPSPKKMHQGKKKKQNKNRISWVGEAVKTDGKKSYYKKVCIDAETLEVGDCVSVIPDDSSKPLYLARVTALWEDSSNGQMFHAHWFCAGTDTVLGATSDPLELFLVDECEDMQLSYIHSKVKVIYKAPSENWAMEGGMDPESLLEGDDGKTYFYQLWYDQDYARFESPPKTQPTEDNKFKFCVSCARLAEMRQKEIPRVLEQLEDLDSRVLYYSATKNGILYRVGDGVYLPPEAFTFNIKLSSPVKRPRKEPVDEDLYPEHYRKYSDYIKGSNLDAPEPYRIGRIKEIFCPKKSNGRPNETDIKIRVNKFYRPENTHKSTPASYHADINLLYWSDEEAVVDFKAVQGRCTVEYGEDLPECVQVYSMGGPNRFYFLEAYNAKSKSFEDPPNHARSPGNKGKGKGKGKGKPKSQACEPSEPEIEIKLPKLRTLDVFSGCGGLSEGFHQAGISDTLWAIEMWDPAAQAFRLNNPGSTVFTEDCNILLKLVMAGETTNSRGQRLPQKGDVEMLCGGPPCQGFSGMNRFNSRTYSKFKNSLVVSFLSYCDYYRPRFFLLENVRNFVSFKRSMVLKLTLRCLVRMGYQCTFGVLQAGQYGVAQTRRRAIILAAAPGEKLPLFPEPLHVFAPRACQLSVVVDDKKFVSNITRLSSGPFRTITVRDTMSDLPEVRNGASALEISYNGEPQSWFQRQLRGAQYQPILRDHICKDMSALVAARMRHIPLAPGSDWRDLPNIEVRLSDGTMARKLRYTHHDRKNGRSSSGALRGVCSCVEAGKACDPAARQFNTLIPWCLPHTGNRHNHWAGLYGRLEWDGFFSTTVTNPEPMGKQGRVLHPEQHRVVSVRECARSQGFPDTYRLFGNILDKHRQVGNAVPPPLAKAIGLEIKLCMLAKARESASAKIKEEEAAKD
Scp-1 inhibitor: blocks human Scp-1 phosphatase activity; Recombinant Scp1, phosphopeptide, malachite green phosphate absorbance; inhibition, % at 20 µM; hit rate 0.88% among 340,000;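 active means inhibition above about 50% at 20 µM, limit read from the data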
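Test system: SCP-1 catalytic domain; Buffer or medium: Acidic Tris acetate buffer with magnesium and detergent; Also added: Phosphorylated 17-residue peptide substrate; Compound: single 20 µM dose, 1% DMSO; Schedule: enzyme reaction 45 min at room temperature, colour 5 min, stabilisation 30 min; Signal: Phosphate-binding colour reagent, absorbance read at 630 nm.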
Each line names hits and unclear results; the compound was inactive in the other large screens; ! = a repeat was not active.

O=C(O)/C=C/c1cn(-c2ccccc2)nc1-c1cc2ccccc2oc1=O	none
O=c1c2cc(Br)ccc2nc(-c2ccc(Cl)cc2)n1O	LMPTP inh 51, STEP block 96, Scp-1 inhibitor 65
Nc1c(N(CCC2=CCCCC2)C(=O)C2CC2)c(=O)[nH]c(=O)n1Cc1ccccc1	none
CCc1nc2ccc(C(=O)N(C)CCCN(C)C)cn2c1N(CC)CCOC	none (no result: Scp-1 inhibitor)
O=C(N/N=C/c1c(O)ccc2ccccc12)c1ccc(Br)o1	LMPTP inh 64.3, STEP block 76.7, Scp-1 inhibitor 99.2
Cn1c(NC(=O)C2CC2)cc(=O)n(C)c1=O	none
O=C(c1ccco1)N1CCN(C(=S)Nc2ccccc2C(F)(F)F)CC1	none
Cc1ccc(S(=O)(=O)N2CC(O)CC2C(=O)O)cc1 (configuration not stated)	none
NS(=O)(=O)c1cc(C(=O)NC2CCSc3ccccc32)ccc1Cl (configuration not stated)	SUMO1 PPI mod 120.7, LMPTP inh 71.5, STEP block 99.6, DNMT1 inh 84.3, Scp-1 inhibitor 94.2
CCOc1cc(/C=C(\C#N)C(=O)Nc2cccc(C(=O)O)c2)ccc1OCc1ccccc1Cl	none
Cc1cc(N/N=C/c2ccccc2O)nc(-c2ccccc2O)n1	SUMO1 PPI mod 42.3
Cc1nc2ccccc2c(=O)n1/N=C/c1ccc(O)c(O)c1O	SUMO1 PPI mod 70, LMPTP inh 84, DNMT1 inh 78
CC(=O)Oc1ccc(/C=C(\NC(=O)c2cccc(Br)c2)C(=O)Nc2ccc(C(=O)O)cc2)cc1	none
CN(CCCC(=O)O)c1ccc(N=Nc2ccc([N+](=O)[O-])cc2)cc1	LMPTP inh 77, STEP block 99, Scp-1 inhibitor 110
CC(=O)c1c(C)[nH]c(C(=O)OCC(=O)N2CCc3ccccc32)c1C	DNMT1 inh 50
CC1=C(C#N)c2nc(N)c(C#N)c(C)c2/C1=C\c1ccc(-c2ccccc2C(=O)O)o1	DNMT1 inh 62, Scp-1 inhibitor 63
C(=Nc1cccc2c(N=Cc3ccco3)cccc12)c1ccco1	none
O=C(Cc1cccc(NC(=O)C2CCN(C(=O)C3CCCCC3)CC2)c1)Nc1cccc(C(=O)N2CCOCC2)c1	none
Cc1cc(-c2nnc(SCC(=O)Nc3c(C)cccc3C)n2N)n[nH]1	none
Oc1ccc(N=Cc2ccc(O)c(O)c2)cc1	SUMO1 PPI mod 50.8, DNMT1 inh 65.4
CS(=O)(=O)c1ccc(C(=O)OCC(=O)NCc2cccs2)cc1[N+](=O)[O-]	DNMT1 inh 71
C/C(=N\Nc1nccnc1Cl)c1ccc(O)c(C)c1	none
O=[N+]([O-])c1ccc(Cl)c(S(=O)(=O)Nc2ccc(-c3ccc(N4CCOCC4)nn3)cc2)c1	none
O=C(N/N=C/c1ccncc1)c1cc(-c2ccc(Br)s2)[nH]n1	none
COCCN(C(=O)CSc1nnc(-c2ccc(C(C)(C)C)cc2)n1N)c1c(N)n(CC(C)C)c(=O)[nH]c1=O	none
CCOc1ccc(C2C(C(=O)c3ccco3)=C(O)C(=O)N2CCCn2ccnc2)cc1OC (configuration not stated)	SUMO1 PPI mod 47
Brc1ccc(C2=CC(c3cccs3)n3ncnc3N2)cc1 (configuration not stated)	DNMT1 inh 66
CCC(CN(C)C)Oc1cc(NCc2ccccc2)c2ncn(C(C)C)c2c1 (configuration not stated)	DNMT1 inh 60.6
O=C(CN1C(=O)NC2(CCCCC2)C1=O)N1CCN(S(=O)(=O)c2ccc(F)cc2)CC1	none
CCCc1nn2c(=O)cc(COc3ccc(NC(=O)c4ccco4)cc3)nc2s1	SUMO1 PPI mod 66
N#C/C(=C\c1ccccc1OCc1ccc(C(=O)O)cc1)C(=O)Nc1ccc(O)cc1	none
Cc1ccc(N2C(=S)SC3CS(=O)(=O)CC32)cc1 (configuration not stated)	SUMO1 PPI mod 47.1
CCn1c(SCC(=O)N2CCc3ccccc32)nnc1-c1c[nH]c2ccccc12	none
Cc1ccc(S(=O)(=O)c2c(N)n(CCC(C)C)c3nc4ccccc4nc23)cc1	SUMO1 PPI mod 42.4
C=C(C)C(=O)Nc1cccc(C2=NOC3(C2)C[C@@H](C(N)=O)N(C(=O)c2ccc(OC)cc2)C3)c1 (some centres not stated)	SUMO1 PPI mod 106.8, DNMT1 inh 95.8, Scp-1 inhibitor 99.4
c1ccc2c(-c3nc4ccccc4[nH]3)cccc2c1	none (no result: Scp-1 inhibitor)
COc1ccc(-c2cc(C(=O)N(C)CC(=O)Nc3cccc(F)c3)c3ccccc3n2)cc1OC	none (no result: Scp-1 inhibitor)
CCCC1(C(=O)OCC)NC(c2ccc(O)cc2)C2C(=O)N(c3cccc(C(C)=O)c3)C(=O)C21 (configuration not stated)	none
COc1ccc(N(CC(=O)Nc2ccc3c(c2)OCCO3)S(=O)(=O)c2cccc(C)c2)cc1	none
O=C(Nc1ccncc1)c1sc2ccccc2c1Cl	none
CC1(C)CC(NC(=O)c2ccc(F)cc2)CC(C)(C)N1	none (no result: Scp-1 inhibitor)
CCCCCCCCCCCCCCCC[n+]1ccc(C(N)=O)cc1	SUMO1 PPI mod 52.4
O=C(COc1ccc2c3c(c(=O)oc2c1)CCC3)Nc1ccccn1	SUMO1 PPI mod 50.8
O=C(Cc1cccs1)OCC(=O)c1ccco1	DNMT1 inh 65.2, Scp-1 inhibitor 70.4
CCCCCCCCCCCCCCCC[n+]1cccc(C(=O)N(CC)CC)c1	SUMO1 PPI mod 38.1!
CC(=O)N=c1c(C#N)cc2c(=O)n3cccc(C)c3nc2n1CCCOC(C)C	none
CSc1nc(SCC(=O)O)c2sc3nc(-c4ccccc4)c4c(c3c2n1)CCC4	SUMO1 PPI mod 101, LMPTP inh 95, STEP block 97, DNMT1 inh 97, Scp-1 inhibitor 60
CC(C)c1ccc(C2(C)NC(=O)N(C(C)C(=O)Nc3ccc(N4CCOCC4)cc3)C2=O)cc1 (configuration not stated)	none
Cn1cnnc1SCC(=O)Nc1ccc(OCc2ccccc2)cc1	SUMO1 PPI mod 66.6
O=C(COC(=O)c1ccc(Br)o1)Nc1nc2c(F)c(F)c(F)cc2s1	LMPTP inh 60
O=C(Nc1ccc2oc(=O)ccc2c1)c1ccc(-c2cccc([N+](=O)[O-])c2)o1	SUMO1 PPI mod 75.3, LMPTP inh 54.0
CCN1/C(=C/c2ccc3ccccc3[n+]2CC)C=Cc2ccccc21	Scp-1 inhibitor 104.2
CC1(c2nnnn2-c2ccc3c(c2)OCCO3)CCC(=O)N1Cc1cccc(C(F)(F)F)c1 (configuration not stated)	none (no result: STEP block, DNMT1 inh, Scp-1 inhibitor)
O=C(CCCl)N1c2ccccc2C=Cc2ccccc21	none
CC(=O)c1c(C)[nH]c(C(=O)OCC(=O)c2ccc3c(c2)NC(=O)CO3)c1C	SUMO1 PPI mod 64.8
CCCCn1c(=O)[nH]c2nc3cc(N)ccc3nc2c1=O	DNMT1 inh 54
Cc1noc(C)c1CCC(=O)NC1CCCN(Cc2ccc(Cl)cc2)C1 (configuration not stated)	none
Cc1cc2c(=O)n(C)c(SCC(=O)Nc3ccc(F)cc3)nc2s1	none
